≈ marks a conversion by molar mass, not a printed value.
Key:
Trichophyton benhamiae [1] = experiment: Antifungal activity against Trichophyton mentagrophytes MUCC 665 after 48 hrs by tube dilution method; assay type: functional, Arthroderma benhamiae
Summary of the method: (§1)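 Tube dilution MIC as for bacteria (seven concentrations, 200–3.1 […]), with DMSO in place of DMF. Tubes inoculated with fungal culture and incubated 48 h at 37 °C. MIC read from presence or absence of growth.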

[2] = Anthelmintic activity against Megascoplex konkanensis ICARBC 211 assessed as mean paralyzing time; assay type: functional
Summary of the method: (§2)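 Earthworms exposed to test suspensions at 2 mg mL^-1 (0.2% w/v), made by triturating compound with Tween 80 (0.5%) and distilled water, then mechanically stirred 30 min. Mebendazole suspension prepared alike as reference. Paralysis and death times recorded; death confirmed by no movement in 50 °C water. Means from triplicate sets.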

Pseudomonas aeruginosa [3] = experiment: Antibacterial activity against Pseudomonas aeruginosa NCIM 2034 after 18 hrs by disc diffusion method; assay type: functional
Summary of the method: (§3)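 Modified Kirby-Bauer disc diffusion. Plates inoculated with spore suspension (about 6 × 10⁴ spores mL^-1). Sterile 6 mm paper discs carried test samples at 10 mg mL^-1; ciprofloxacin disc as reference, DMF disc as negative control. Plates held 18 h at 37 °C. Inhibition zone diameters (mm) averaged over triplicate sets.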

Trichophyton benhamiae [4] = experiment: Antifungal activity against Trichophyton mentagrophytes MUCC 665 after 48 hrs by disc diffusion method; assay type: functional, Arthroderma benhamiae
Summary of the method: (§4)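 Agar well diffusion on plates inoculated with spore suspension in normal saline from cultures on Sabouraud's broth. Wells punched and loaded with test samples or griseofulvin at 10 mg mL^-1, with DMSO as negative control. Incubated 48 h at 37 °C.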

Microsporum audouinii [5] = experiment: Antifungal activity against Microsporum audouinii MUCC 545 after 48 hrs by tube dilution method; assay type: functional; summary of the method: as §1
Pseudomonas aeruginosa [6] = experiment: Antibacterial activity against Pseudomonas aeruginosa NCIM 2034 after 18 hrs by tube dilution method; assay type: functional; conditions: NCIM 2034, 18 h
Summary of the method: (§5)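 Tube dilution MIC. Stock diluted in sterile broth to seven concentrations from 200 to 3.1 […]. Each tube inoculated with one loopful of test bacterium and incubated 18 h at 37 °C. MIC read from presence or absence of growth.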

Escherichia coli [7] = experiment: Antibacterial activity against Escherichia coli NCIM 2065 after 18 hrs by tube dilution method; assay type: functional; conditions: NCIM 2065, 18 h
Eudrilus [8] = experiment: Anthelmintic activity against Eudrilus sp. assessed as mean paralyzing time; assay type: functional; summary of the method: as §2
Eudrilus [9] = experiment: Anthelmintic activity against Eudrilus sp. assessed as mean death time; assay type: functional
Summary of the method: (§6)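 Earthworms exposed to test suspensions at 2 mg mL−1, prepared by triturating compound with Tween 80 (0.5%) and distilled water, stirring 30 min, then diluting to 0.2% w/v. Mebendazole suspension was made the same way. Death was confirmed by moving worms into 50 °C warm water and looking for movement. Mean death time (min) taken from triplicate sets.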

Staphylococcus aureus [10] = experiment: Antibacterial activity against Staphylococcus aureus NCIM 2079 after 18 hrs by disc diffusion method; assay type: functional; summary of the method: as §3
Escherichia coli [11] = experiment: Antibacterial activity against Escherichia coli NCIM 2065 after 18 hrs by disc diffusion method; assay type: functional; summary of the method: as §3
Pontoscolex corethrurus [12] = experiment: Anthelmintic activity against Pontoscolex corethrurus ICARBC 408 assessed as mean paralyzing time; assay type: functional; summary of the method: as §2
Bacillus subtilis [13] = experiment: Antibacterial activity against Bacillus subtilis NCIM 2063 after 18 hrs by tube dilution method; assay type: functional; conditions: NCIM 2063, 18 h; summary of the method: as §5
Pontoscolex corethrurus [14] = experiment: Anthelmintic activity against Pontoscolex corethrurus ICARBC 408 assessed as mean death time; assay type: functional; summary of the method: as §6
[15] = Anthelmintic activity against Megascoplex konkanensis ICARBC 211 assessed as mean death time; assay type: functional; summary of the method: as §2
Bacillus subtilis [16] = experiment: Antibacterial activity against Bacillus subtilis NCIM 2063 after 18 hrs by disc diffusion method; assay type: functional; summary of the method: as §3
Candida albicans [17] = experiment: Antifungal activity against Candida albicans MUCC 29 after 48 hrs by disc diffusion method; assay type: functional; summary of the method: as §4
Aspergillus niger = experiment: Antifungal activity against Aspergillus niger MUCC 177 after 48 hrs by disc diffusion method; assay type: functional; summary of the method: as §4
Staphylococcus aureus [18] = experiment: Antibacterial activity against Staphylococcus aureus NCIM 2079 after 18 hrs by tube dilution method; assay type: functional; conditions: NCIM 2079, 18 h; summary of the method: as §5
Candida albicans [19] = experiment: Antifungal activity against Candida albicans MUCC 29 after 48 hrs by tube dilution method; assay type: functional; summary of the method: as §1
Microsporum audouinii [20] = experiment: Antifungal activity against Microsporum audouinii MUCC 545 after 48 hrs by disc diffusion method; assay type: functional; summary of the method: as §4

Structure (SMILES)	MIC (Trichophyton benhamiae [1]) [µg/mL]	TIME [2] [h]	inhibition zone (IZ) (Pseudomonas aeruginosa [3]) [mm]	inhibition zone (IZ) (Trichophyton benhamiae [4]) [mm]	MIC (Microsporum audouinii [5]) [µg/mL]	MIC (Pseudomonas aeruginosa [6]) [µg/mL]	MIC (Escherichia coli [7]) [µg/mL]	Time (Eudrilus [8]) [min]	Time (Eudrilus [9]) [min]	inhibition zone (IZ) (Staphylococcus aureus [10]) [mm]	inhibition zone (IZ) (Escherichia coli [11]) [mm]	Time (Pontoscolex corethrurus [12]) [min]	MIC (Bacillus subtilis [13]) [µg/mL]	Time (Pontoscolex corethrurus [14]) [min]	TIME [15] [h]	inhibition zone (IZ) (Bacillus subtilis [16]) [mm]	inhibition zone (IZ) (Candida albicans [17]) [mm]	inhibition zone (IZ) (Aspergillus niger) [mm]	MIC (Staphylococcus aureus [18]) [µg/mL]	MIC (Candida albicans [19]) [µg/mL]	further results
COC(=O)[C@H](C)NC(=O)[C@@H]1CCCN1C(=O)c1cc(-c2nc3ccc([N+](=O)[O-])cc3[nH]2)ccc1O	6 (≈ 12.5 µM)	0.438	28	17	6 (≈ 12.5 µM)	6 (≈ 12.5 µM)	12.5 (≈ 26 µM)	27.23	35.82	9	18	31.98	12.5 (≈ 26 µM)	43.76	0.587	13	22	16	25 (≈ 51.9 µM)	6 (≈ 12.5 µM)	inhibition zone (IZ) (Microsporum audouinii [20]): 12 mm
COC(=O)CNC(=O)[C@H](CC(C)C)NC(=O)c1ccc(-c2nc3cc(C)c(C)cc3[nH]2)cc1	6 (≈ 13.3 µM)	0.472	20	12	25 (≈ 55.5 µM)	6 (≈ 13.3 µM)	12.5 (≈ 27.7 µM)	29.73	42.54	9	14	37.17	6 (≈ 13.3 µM)	49.4	0.69	10	18	16	12.5 (≈ 27.7 µM)	6 (≈ 13.3 µM)	inhibition zone (IZ) (Microsporum audouinii [20]): 10 mm
COC(=O)[C@H](Cc1c[nH]c2ccccc12)NC(=O)c1cc(-c2nc3ccc([N+](=O)[O-])cc3[nH]2)ccc1O	6 (≈ 12 µM)	0.218	20	17	12.5 (≈ 25 µM)	12.5 (≈ 25 µM)	12.5 (≈ 25 µM)	13.37	23.93	12	16	17.02	6 (≈ 12 µM)	29.41	0.374	12	20	16	12.5 (≈ 25 µM)	6 (≈ 12 µM)	inhibition zone (IZ) (Microsporum audouinii [20]): 10 mm
COC(=O)[C@H](CCCNC(=N)N[N+](=O)[O-])NC(=O)c1ccc(-c2nc3cc(C)c(C)cc3[nH]2)cc1	12.5 (≈ 26 µM)	0.309	23	12	12.5 (≈ 26 µM)	6 (≈ 12.5 µM)	12.5 (≈ 26 µM)	18.67	28.21	9	17	21.65	12.5 (≈ 26 µM)	35.22	0.443	14	15	15	25 (≈ 51.9 µM)	12.5 (≈ 26 µM)	inhibition zone (IZ) (Microsporum audouinii [20]): 8 mm
COC(=O)[C@@H]1CCCN1C(=O)[C@@H](NC(=O)[C@H](Cc1ccccc1)NC(=O)c1cc(I)c(-c2nc3cc(C)c(C)cc3[nH]2)c(I)c1)C(C)C	6 (≈ 6.85 µM)	0.454	22	12	12.5 (≈ 14.3 µM)	12.5 (≈ 14.3 µM)	25 (≈ 28.6 µM)	29.24	45.34	12	16	33.64	6 (≈ 6.85 µM)	50.22	0.672	16	16	14	25 (≈ 28.6 µM)	6 (≈ 6.85 µM)	inhibition zone (IZ) (Microsporum audouinii [20]): 10 mm
